Screening results (PubChem)
TRPC6 activator: mouse TRPC6 channel activators, primary screen, cell-based, HEK293, membrane potential dye. HEK293-TRPC6 membrane potential dye fluorescence; active compounds read high. B-score at 10 µM. actives 0.13% (n = 310,000). Short transient receptor potential channel 6 (Mus musculus), Q61143;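 active = B-score of the integrated fluorescence ratio above library mean plus 3 SD, and starting fluorescence ratio within library mean plus 5 SD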;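 also: higher score means more depolarization so channel activation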
Target sequence (Q61143 whole entry, looked up): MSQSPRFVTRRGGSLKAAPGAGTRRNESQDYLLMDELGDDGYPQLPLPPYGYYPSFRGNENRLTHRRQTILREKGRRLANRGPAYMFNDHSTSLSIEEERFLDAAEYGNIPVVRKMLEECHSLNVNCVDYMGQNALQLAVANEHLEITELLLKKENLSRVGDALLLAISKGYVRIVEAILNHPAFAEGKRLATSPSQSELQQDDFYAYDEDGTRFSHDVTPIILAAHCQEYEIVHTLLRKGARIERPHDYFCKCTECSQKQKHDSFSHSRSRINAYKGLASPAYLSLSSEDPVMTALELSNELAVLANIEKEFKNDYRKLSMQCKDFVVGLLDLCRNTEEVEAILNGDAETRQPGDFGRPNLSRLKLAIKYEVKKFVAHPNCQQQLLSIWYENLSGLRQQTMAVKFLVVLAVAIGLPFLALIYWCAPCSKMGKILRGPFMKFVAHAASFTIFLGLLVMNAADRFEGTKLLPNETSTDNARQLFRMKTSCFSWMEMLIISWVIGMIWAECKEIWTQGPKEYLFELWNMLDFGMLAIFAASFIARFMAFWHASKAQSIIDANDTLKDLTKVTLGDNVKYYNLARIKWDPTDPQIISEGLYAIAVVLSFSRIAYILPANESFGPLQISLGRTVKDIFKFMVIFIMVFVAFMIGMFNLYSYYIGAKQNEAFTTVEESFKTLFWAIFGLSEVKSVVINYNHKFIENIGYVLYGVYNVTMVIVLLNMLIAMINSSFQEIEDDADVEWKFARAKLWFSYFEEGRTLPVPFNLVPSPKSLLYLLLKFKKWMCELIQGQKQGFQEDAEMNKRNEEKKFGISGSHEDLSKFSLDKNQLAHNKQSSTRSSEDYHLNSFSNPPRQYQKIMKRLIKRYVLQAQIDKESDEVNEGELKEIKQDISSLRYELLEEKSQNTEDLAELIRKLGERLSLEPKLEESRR
TRPC4 block: inhibitors of mouse TRPC4 channel, primary screen, Fluo4 calcium, HEK293 TRPC4beta/mu-opioid cells; Short transient receptor potential channel 4 (Mus musculus), Q9QUQ5; DAMGO-evoked Fluo4 calcium flux; active compounds read low; B-score at 10 µM; actives 0.39% (n = 300,000);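 active = B-score over 3 SD under the library average, no early fluorescence shift, positive overall ratio signal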
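Material: HEK293 cells with stable TRPC4beta plus mu-opioid receptor expression; probe or stimulus: DAMGO in two steps, submaximal then maximal; technique: Fluo4 calcium fluorescence by kinetic imaging, 5 s 1 Hz baseline; measure: integrated fluorescence ratio relative to baseline, converted to per-well B score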
TRPC6 inh: mouse TRPC6 channel inhibitors, primary screen, cell-based, HEK293, membrane potential dye. Short transient receptor potential channel 6 (Mus musculus), Q61143. ACh-evoked depolarization; active compounds read low. B-score at 10 µM. actives 1.1% (n = 310,000). AID 2553, 2010;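 active = B-score under library mean minus 3 SD, initial fluorescence not abnormally high, positive integrated signal ratio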;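 also: B-score derived from integrated fluorescence ratio over the kinetic read; more negative B-score means stronger inhibition of depolarization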
TRPC4 agonist: activators of mouse TRPC4 channel, primary screen, Fluo4 calcium, HEK293 TRPC4beta/mu-opioid cells; Short transient receptor potential channel 4 (Mus musculus), Q9QUQ5; Fluo4 calcium fluorescence; active compounds read high; B-score at 10 µM; actives 0.49% (n = 310,000); AID 2237, 2010;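 active = B-score above 5 SD of library B-scores, and initial fluorescence ratio not above library mean plus 5 SD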;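 also: positive B-score marks a calcium rise read as TRPC4 activation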
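Assay system: HEK293 stable line with TRPC4beta plus mu-opioid receptor; schedule: 45 min room-temperature Fluo4 loading, 110 s read; technique: kinetic Fluo4 calcium fluorescence; evaluation: integrated baseline-normalised fluorescence ratio, converted to per-well B score; controls: buffer (low) and maximal DAMGO (high)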
TRPC4 PAM: positive allosteric modulators of TRPC4, primary screen, cell-based, mouse TRPC4beta, HEK293 mu-opioid, Fluo-4 calcium. B-score at 10 µM. AID 2227, 2009. actives 0.42% (n = 310,000). Short transient receptor potential channel 4 (Mus musculus), Q9QUQ5. DAMGO EC20, Fluo-4 Ca2+ flux; active compounds read high;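 active = B-score of calcium response area above 5 SD of library B-scores, with initial fluorescence ratio within 5 SD of library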
Numbers stand for hits; i = inactive. The list is not random: actives were taken first. Their share in the collection is about 2.3%.

SMILES	TRPC6 activator	TRPC4 block	TRPC6 inh	TRPC4 agonist	TRPC4 PAM
Cc1ccc2nc3c(cc(C(=O)NC4CCCC4)c(=N)n3CCCn3ccnc3)c(=O)n2c1	i	i	-5.51	i	i
O=C1OCCN/C1=C\C(=O)c1ccccc1	i	i	i	i	14
Cc1ccc(S(=O)(=O)Oc2ccc(/C=N/N=C3/NC(=O)C(CC(=O)O)S3)cc2)cc1[N+](=O)[O-] (centres undefined)	i	i	i	i	i
Cc1csc2c(SCC(=O)NNC(=O)C(Cl)Cl)ncnc12	i	i	i	i	i
COc1ccc(-c2coc3cc(O)cc(O)c3c2=O)cc1	i	i	i	i	i
c1ccc(Cn2c3ccccc3c3nnc(SCCN4CCCCC4)nc32)cc1	i	i	i	i	i
CCOc1ccc(CSC(=N)N)cc1	i	i	i	i	i
COc1cccc(CNC(=O)CCCc2cn(C)c3ccccc23)c1	i	i	i	i	i
Cc1cc(Oc2ccc(C(C)(C)C)cc2)nc(N2CCOCC2)n1	i	i	i	i	18
CC(=O)c1ccc(OCCCC(=O)N2CCN(S(=O)(=O)c3cc(C)ccc3C)CC2)cc1	i	i	i	i	i
COc1ccc(C(=O)NC(=S)NNC(=O)COc2ccccc2)cc1	i	i	i	i	i
CCn1c(NCc2ccccn2)nc2ccccc21	i	i	i	71	i
CC(C)(O)C#Cc1ccc(C(=O)N2CCC(C(N)=O)(N3CCCCC3)CC2)o1	i	i	i	i	i
Cc1ccc2nc(N(CCCN(C)C)C(=O)c3sc4ccccc4c3Cl)sc2c1	i	i	i	i	10
CN(C)/C=C1/C(=O)N(c2ccc([N+](=O)[O-])cc2)N=C1c1ccccc1	i	i	i	i	i
Cc1ccc(S(=O)(=O)NC2CC(C)(C)NC(C)(C)C2)c(C)c1C	i	i	i	i	i
Clc1cccc(OCCOCCN2CCNCC2)c1Cl	i	i	i	44	i
N/C(=N\OC(=O)COc1ccc2ccccc2c1Br)c1ccncc1	i	i	-5	i	i
CCN1CCN(C(=O)N(CC(=O)Nc2ccc(C(N)=O)cc2)S(=O)(=O)c2ccc(C)cc2)CC1	i	-6	i	i	i
Cc1cc(C)nc(/N=C(\N)Nc2cccc(OCc3ccccc3)c2)n1	i	i	-5.4	i	i
Cc1csc2c(N3CCN(C(=O)Nc4ccc(OC(F)(F)F)cc4)CC3)ncnc12	i	i	i	98	i
COc1ccccc1N(CC(=O)NC1CCCCC1)S(C)(=O)=O	i	i	i	i	i
O=C1CNC(=S)N1CCCc1ccccc1	i	i	i	i	i
CC(C)(C)c1cc(C(=S)N2CCN(CCO)CC2)cc(C(C)(C)C)c1O	i	i	i	i	i
CCOc1ccccc1C(=O)NCCc1cnc[nH]1	i	i	i	i	17
SMILES	TRPC6 activator	TRPC4 block	TRPC6 inh	TRPC4 agonist	TRPC4 PAM
C=C(c1ccc(O)cc1)c1ccc(O)cc1	i	-6	i	i	i
CN(C(=O)c1ccc(OC2CCN(CCc3ccccc3)CC2)cc1)C1CCCCC1	i	-6	i	i	i
CC1(C)CC(=O)C=C(NNC(=O)OC(C)(C)C)C1	i	i	i	i	i
CC(C)c1ccc(S(=O)(=O)N2CCN(C(=O)C3CCCCC3)CC2)cc1	i	i	i	i	i
CC(C)(C)[C@@H]1C=C(C(=O)NCc2ccccc2)O[C@H](OCc2ccc(CO)cc2)C1	i	i	i	i	13
CCOC(=O)C1(CCCc2ccccc2)CCN(Cc2cnn(C)c2)CC1	i	i	i	120	i
Cc1cccc(C(=O)NC(=S)NNC(=O)Cc2ccccc2)c1	i	i	i	219	i
CCN1CCN(c2ccc(S(=O)(=O)N3CCOCC3)cc2NC(=O)/C=C/c2ccc(OC)cc2OC)CC1	i	i	i	101	i
C/C(=N\NC(=O)c1nn(C)c(C)c1Br)c1ccc(NC(=O)c2ccccc2F)cc1	i	i	i	i	i
O=C(COC(=O)Cn1cnc2ccccc2c1=O)Nc1ccccc1Sc1ccc(Cl)cc1	i	-5	i	i	i
CCOc1ccccc1CN1CCNC(=O)C1CC(=O)NCc1nc(C)cs1 (centres undefined)	i	i	i	i	i
CN(C1=C(N2CCCCC2)C(=O)c2ccccc2C1=O)c1ccccc1	i	i	-7.2	i	i
NC(=O)c1ccc(Oc2ccc3c(c2)CCC3)c([N+](=O)[O-])c1	i	i	i	i	24
CN(C(=O)CCc1ccccc1F)C1CCCN(Cc2ccccc2F)C1 (centres undefined)	i	i	i	i	i
CCCNC(=O)Nc1cc(OC)c(OC)cc1Cc1nccc2cc(OC)c(OC)cc12	i	i	i	i	i
CCN(CC)CCNC(=O)COc1ccc(OC)cc1	i	i	i	i	i
Cc1ccccc1C(=O)NNC(=S)NC(=O)c1ccccc1	i	i	i	205	i
CCc1nc(SCC(=O)NC2CCCC2)c2oc3ccccc3c2n1	i	i	i	i	i
N=c1c(C(=O)NC2CCCC2)cc2c(=O)n3ccccc3nc2n1CCCN1CCOCC1	i	i	i	i	i
CCOc1ccccc1N(CC(=O)N1CCOCC1)S(=O)(=O)c1ccccc1	i	-6	i	93	i
COc1cc(C(=O)N(CCc2ccccc2)C2=CC3CCC(C2)N3C)cc(OC)c1OC (centres undefined)	i	-7	i	i	i
O=C(CCCCCN1C(=O)c2ccccc2C1=O)Nc1ccc(C(=O)O)cc1	i	i	i	i	i
N/C(=N\OC(=O)COc1ccc2ccccc2c1)c1ccncc1	i	i	i	i	i
Cc1cc(NCCN2CCCCC2)n2c(nc3ccccc32)c1C#N	i	i	-8.11	i	i
O=C1CCc2cc(NS(=O)(=O)c3ccc([N+](=O)[O-])cc3)cc3c2N1CCC3	i	i	i	i	i
SMILES	TRPC6 activator	TRPC4 block	TRPC6 inh	TRPC4 agonist	TRPC4 PAM
Cc1ccccc1NC(=S)NC(=O)COc1ccccc1C	i	i	i	i	i
CC(C)(C)CC(=O)Nc1nnc(C(F)(F)F)s1	i	i	i	i	i
COc1ccc(-n2c3c(cc(C(=O)NNc4ccccc4)c2=O)C(=O)CC(C)(C)C3)cc1	i	i	i	70	i
CC(=O)N1c2ccc(S(=O)(=O)NCCC(=O)N3CCC(C)CC3)cc2CC1C (centres undefined)	i	i	i	i	i
COC(=O)CS(=O)(=O)c1nnc([C@H](Cc2ccccc2)NC(=O)OC(C)(C)C)o1	i	-5	i	i	i
CCc1ccc(C(C(=O)NC2CCCCC2)N(C(=O)c2csnn2)C2CC2)cc1 (centres undefined)	i	i	i	i	i
